Columns and labels:
tau aggregation = settings: phase 2 (curcumin) and phase 3 (methylene blue/LMTX) trials; cited from earlier work
PS19 mice [1] = experiment: Barnes maze test; type: in vivo, mouse; settings: 10 mg/kg i.v. weekly for 10 weeks
Summary of the method: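 Mice were seeded with K18+ fibrils (2-month males, 6-month females) and given weekly tail-vein 10 mg/kg for 10 weeks plus intranasal mannitol; PBS vehicle; C57BL/6J controls. Maze had 20 holes with an escape box. Acquisition was 10 trials (2/day, 15-min interval, 2 min each). Probe came 1 day later: tunnel replaced, 90 s, with primary latency and target-hole entries. Testing was blinded and randomized.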

tau K18^+ fibrils [2] = experiment: TEM of tau K18+ aggregation with inhibitor; type: biochemical; settings: 20 μM tau K18+, 48 h; 5-100 μM peptide or MNPs-DP 0.005-0.04 mg/ml
Summary of the method: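 Recombinant tau K18+ (20 µM final, PBS pH 7.4) was aggregated with 40 µM ThT, 15 µM heparin and 1 mM DTT at 37°C with 700 rpm double orbital shaking. Test peptide was at 5–100 µM; nanoparticles at 0.005–0.04 mg/ml. For TEM, 6 µl sample went on glow-discharged carbon grids for 5 min, then 2% uranyl acetate for 2 min.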

AD tau fibrils = experiment: TEM of AD-extracted tau fibrils after treatment; type: biochemical; settings: 0.02 mg/ml (86 μM 7-DP for MNPs-DP), 48 hours, 37°C; n = 10 images
PS19 mice [3] = experiment: H&E histology of major organs; type: in vivo, mouse; settings: 10 mg/kg i.v. weekly for 10 weeks
Summary of the method: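 Seeded PS19 mice were treated weekly i.v. at 10 mg/kg for 10 weeks with intranasal mannitol. Heart, liver, spleen, lung and kidney (n = 3) were fixed in 4% buffered formalin at 4°C overnight and embedded in paraffin. Sections of 5 µm were stained with hematoxylin and eosin.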

PS19 mice [4] = experiment: Serum AST as index of hepatic toxicity; type: in vivo, mouse; settings: 10 mg/kg i.v. weekly for 10 weeks; n = 13; ELISA
tau K18^+ fibrils [5] = experiment: TEM of preformed tau K18+ fibrils after treatment; type: biochemical; settings: 7-DP 2.5-100 μM or MNPs-DP 0.005-0.02 mg/ml, 24 hours
PS19 mice [6] = experiment: Novel object recognition test; type: in vivo, mouse; settings: 10 mg/kg i.v. weekly for 10 weeks, n = 13
Summary of the method: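 PS19 mice seeded with K18+ fibrils, then weekly i.v. 10 mg/kg for 10 weeks with intranasal mannitol; PBS vehicle. Arena habituation was 10 min, 24 h before testing. Acquisition: two identical objects, 10 min. After 90 min in the home cage, retention: one familiar and one novel object, 10 min. Exploration was nose, mouth or forepaw contact. DR = TC/(TR + TC); […].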

C57BL/6J mice brain = experiment: BBB penetration, Fe in brain by ICP-MS; type: in vivo, mouse; settings: 10 mg/kg tail vein with intranasal mannitol; 2 hours; n = 3 per group
Summary of the method: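 Wild-type C57BL/6J mice aged 2 months received 20 μl of 2% mannitol intranasally, then test nanoparticles at 10 mg/kg by tail vein; controls received PBS. Mice were euthanized after 2 h and perfused. Half-brains were dried at 105°C, digested in concentrated HNO3/HCl at 80°C for 2 h and diluted. Fe was quantified by ICP-MS.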

tau K18^+ fibrils [7] = experiment: ThT fragmentation assay of preformed tau K18+ fibrils; type: biochemical
Body weight of PS19 mice = type: in vivo, mouse; settings: 10 mg/kg i.v. weekly for 10 weeks, with intranasal mannitol; n = 13 per group
[8] = system: phosphorylated tau (ptau) pSer^202/Thr^205; experiment: AT8 immunohistochemistry of hippocampus; type: in vivo, mouse; settings: 10 mg/kg i.v. weekly for 10 weeks; n = 6 per group
Summary of the method: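 PS19 mice seeded stereotaxically with 1.5 µl recombinant K18+ tau fibril seeds (5 µg/µl). Dosing began 2 weeks later: tail-vein 10 mg/kg weekly for 10 weeks, with intranasal mannitol; vehicle was PBS. Brain sections were stained with AT8 (pSer202/Thr205) at 4°C overnight, then biotinylated anti-mouse secondary (1:1000, 1 h, 37°C). AT8-positive staining was quantified in hippocampal CA1 and CA3.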

tau K18^+ fibrils [9] = experiment: Dot blot with anti-amyloid OC antibody; type: biochemical; settings: 7-DP 2.5-100 μM or MNPs-DP 0.005-0.02 mg/ml, 24 h

Row | Compound | clinical efficacy (tau aggregation) | memory function in probe trial, overall (PS19 mice [1]; compared with PBS-treated PS19 mice) | latency time to find escape hole, learning period (PS19 mice [1]; n = 13, 6 days) | counts and length of tau K18+ fibrils (TEM) (tau K18^+ fibrils [2]) | fragmentation of AD-extracted tau fibrils by MNPs-DP or MNPs (AD tau fibrils) | histology of liver, spleen, heart, lung, kidney (PS19 mice [3]; H&E, n = 3, 100 day post-injection) | overall toxicity after 10 weeks (PS19 mice [3]; PS19 mice) | serum AST levels (PS19 mice [4]) | dose-dependent number/abundance of tau K18+ fibrils under TEM (tau K18^+ fibrils [5]) | exploration of novel versus familiar object (PS19 mice [6]; 90-min interval) | discriminatory index (DI) (PS19 mice [6]; versus vehicle) | discriminatory ratio (DR) (PS19 mice [6]; versus vehicle) | BBB penetration (C57BL/6J mice brain) | fragmentation of preformed tau K18+ fibrils, MNPs-DP and MNPs (ThT) (tau K18^+ fibrils [7]; 20 μM tau K18+ fibrils, MNPs-DP or MNPs 0.02 mg/ml, added at 10 hours, reference 50 μM 7-DP) | dose-dependent ThT fluorescence intensity of tau K18+ fibrils (tau K18^+ fibrils [7]; 7-DP 2.5-100 μM or MNPs-DP 0.005, 0.01, 0.02 mg/ml) | body weight of PS19 mice (Body weight of PS19 mice) | AT8-positive tau pathology in hippocampus CA1 and CA3 [8] | binding of anti-amyloid OC antibody to tau K18+ fibrils (tau K18^+ fibrils [9])
1 | COc1cc(/C=C/C(=O)CC(=O)/C=C/c2ccc(O)c(OC)c2)ccc1O [curcumin] | have yet to show efficacy in treating disease |  |  |  |  |  |  |  |  |  |  |  |  |  |  |  |  | 
2 | CN(C)c1ccc2nc3ccc(=[N+](C)C)cc-3sc2c1 [methylene blue/LMTX, methylene blue] | have yet to show efficacy in treating disease |  |  |  |  |  |  |  |  |  |  |  |  |  |  |  |  | 
3 | MNPs-D-TLKIVWC [MNPs-DP] |  | comparable performance to WT mice and a significant improvement in memory function compared with PBS-treated PS19 mice | learned a new task quicker with a shorter latency time to find the escape hole compared to the vehicle- or naked MNP-treated PS19 mice | reduced the length of tau fibrils in a dose-dependent manner | fragmented AD-extracted tau fibrils after a 48-hour incubation | no evidence of toxic changes or cell death in cellular structures | without apparent toxic side effects in other body systems | comparable to the vehicle groups | reduction of the abundance of tau K18^+ fibrils and a concurrent increase in the number of globular species | explored the novel object significantly longer than the familiar one | appeared to significantly improve the discriminatory index | appeared to significantly improve the discriminatory index (DI; Fig. 5G) and discriminatory ratio (DR) | can cross the BBB | fragmented preformed tau K18^+ fibrils as evidenced by the decrease of ThT signal | reduction of ThT fluorescence intensity | consistent increase in body weights | significantly limited tau pathology in both the CA1 and CA3 regions | decrease of binding to anti-amyloid OC antibody

Reference: PMC11062580 (Science Advances, 2024)
